Results from PMC4015637 (Anticancer research, 2014).
Like-named read-outs stand apart in the source and are kept apart here.

Tests used:
mice or rats = conditions: cited from earlier work
male C57/BL6 mice = test: In vivo toxicity study; conditions: for calcification in organs / histopathological analysis of the major organs (liver, heart, kidney) / toxicity in vivo (clinical pathology chemistry profile, complete blood count): 60 μg/kg i.p., three weeks
[1] = In vitro metabolic stability in monkey liver microsomes; format: in vitro ADME; conditions: 0.5 μM compound, 1 mg/ml microsomal protein, NADPH, 37°C, n=3, mean±S.D.
Outline: (§1)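 Pooled liver microsomes (1 mg/ml protein) with 0.5 μM test compound, added from acetonitrile stock, in 0.2 M phosphate pH 7.4 with NADPH-regenerating system (1.3 mM NADP+, 3.3 mM glucose-6-phosphate, 0.4 U/ml G6P dehydrogenase), shaken at 37°C. Samples at 5–120 min quenched in acetonitrile with deuterated internal standard, centrifuged, and analysed by LC-MS/MS for % remaining. Half-life reported; n=3, mean±S.D.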

human CYP27A1 = target: T1, human CYP27A1 (Homo sapiens, UniProt Q02318); test: Metabolism by purified recombinant CYP27A1 in reconstituted system; format: in vitro ADME; conditions: 50 μM substrate in 0.45% cyclodextrin, 1 μM human CYP27A1, 1 h incubation
T1 sequence (Q02318 34-531): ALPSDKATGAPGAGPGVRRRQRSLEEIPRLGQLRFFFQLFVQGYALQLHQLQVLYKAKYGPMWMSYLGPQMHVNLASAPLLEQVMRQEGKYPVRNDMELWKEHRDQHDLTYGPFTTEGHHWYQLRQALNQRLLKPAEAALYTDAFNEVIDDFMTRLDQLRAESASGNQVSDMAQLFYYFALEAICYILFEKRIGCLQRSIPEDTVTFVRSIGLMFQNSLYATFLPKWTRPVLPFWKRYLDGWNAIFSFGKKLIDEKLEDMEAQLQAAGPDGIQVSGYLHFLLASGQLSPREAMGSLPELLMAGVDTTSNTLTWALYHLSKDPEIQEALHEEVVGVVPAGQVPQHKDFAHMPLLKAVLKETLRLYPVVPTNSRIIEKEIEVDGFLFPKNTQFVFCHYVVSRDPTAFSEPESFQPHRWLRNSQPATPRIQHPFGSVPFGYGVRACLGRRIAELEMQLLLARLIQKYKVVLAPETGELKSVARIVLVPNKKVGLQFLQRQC
Outline: (§2)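 Reconstituted system: adrenodoxin (15 μM), adrenodoxin reductase (4 μM), purified recombinant human CYP11A1 or CYP27A1 (1 μM). Substrate at 50 μM final, solubilised in 0.45% 2-hydroxypropyl-β-cyclodextrin. Incubation 1 h, extended for some analogs to 2 h (CYP11A1) or 3 h (CYP27A1). Products extracted with dichloromethane and resolved by reverse-phase HPLC. Read-outs are % substrate conversion and number of products.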

[2] = In vitro metabolic stability in rat liver microsomes; format: in vitro ADME; conditions: 0.5 μM compound, 1 mg/ml microsomal protein, NADPH, 37°C, n=3, mean±S.D.
Outline: as §1

[3] = In vitro metabolic stability in human liver microsomes; format: in vitro ADME; conditions: 0.5 μM compound, 1 mg/ml microsomal protein, NADPH, 37°C, n=3, mean±S.D.
Outline: as §1

[4] = format: in vitro ADME, human, rat, mouse, monkey, dog
[5] = In vitro metabolic stability in dog liver microsomes; format: in vitro ADME; conditions: 0.5 μM compound, 1 mg/ml microsomal protein, NADPH, 37°C, n=3, mean±S.D.
Outline: as §1

[6] = In vitro metabolic stability in mouse liver microsomes; format: in vitro ADME; conditions: 0.5 μM compound, 1 mg/ml microsomal protein, NADPH, 37°C, n=3, mean±S.D.
Outline: as §1

rat CYP24A1 = target: T2, rat CYP24A1 (Rattus norvegicus, UniProt Q09128); test: Metabolism by purified recombinant CYP24A1 in reconstituted system; format: in vitro ADME; conditions: phospholipid vesicles, 0.025 mol secosteroid/mol phospholipid, 1 μM rat CYP24A1, 1 h
T2 sequence (Q09128 36-514): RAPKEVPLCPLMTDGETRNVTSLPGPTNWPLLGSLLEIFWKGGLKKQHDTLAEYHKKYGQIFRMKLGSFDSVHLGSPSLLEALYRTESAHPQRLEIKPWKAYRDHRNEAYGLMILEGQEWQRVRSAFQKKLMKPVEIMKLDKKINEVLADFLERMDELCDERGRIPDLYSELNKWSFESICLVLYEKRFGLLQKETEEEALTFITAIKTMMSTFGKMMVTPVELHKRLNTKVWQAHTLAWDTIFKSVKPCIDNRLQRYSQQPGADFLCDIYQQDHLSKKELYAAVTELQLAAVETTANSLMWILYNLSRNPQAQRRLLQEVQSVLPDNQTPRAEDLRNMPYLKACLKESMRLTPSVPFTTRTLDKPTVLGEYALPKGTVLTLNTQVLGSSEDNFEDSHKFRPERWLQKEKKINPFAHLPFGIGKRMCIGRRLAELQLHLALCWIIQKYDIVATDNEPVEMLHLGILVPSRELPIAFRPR
Outline: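 Reconstituted system: purified recombinant rat CYP24A1 (1 μM), adrenodoxin (15 μM) and adrenodoxin reductase (4 μM). Test compound incorporated into phospholipid vesicles at 0.025 mol secosteroid/mol phospholipid. Incubated 1 h. Products extracted with dichloromethane and resolved by reverse-phase HPLC. Result expressed as percentage conversion of substrate to products and number of products.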

mice = conditions: up to 30 μg/kg for three weeks; cited from earlier work
human CYP11A1 = target: T3, human CYP11A1 (Homo sapiens, UniProt P05108); test: Metabolism by purified recombinant CYP11A1 in reconstituted system; format: in vitro ADME; conditions: 50 μM substrate in 0.45% cyclodextrin, 1 μM human CYP11A1, 1 h incubation
T3 sequence (P05108 40-521): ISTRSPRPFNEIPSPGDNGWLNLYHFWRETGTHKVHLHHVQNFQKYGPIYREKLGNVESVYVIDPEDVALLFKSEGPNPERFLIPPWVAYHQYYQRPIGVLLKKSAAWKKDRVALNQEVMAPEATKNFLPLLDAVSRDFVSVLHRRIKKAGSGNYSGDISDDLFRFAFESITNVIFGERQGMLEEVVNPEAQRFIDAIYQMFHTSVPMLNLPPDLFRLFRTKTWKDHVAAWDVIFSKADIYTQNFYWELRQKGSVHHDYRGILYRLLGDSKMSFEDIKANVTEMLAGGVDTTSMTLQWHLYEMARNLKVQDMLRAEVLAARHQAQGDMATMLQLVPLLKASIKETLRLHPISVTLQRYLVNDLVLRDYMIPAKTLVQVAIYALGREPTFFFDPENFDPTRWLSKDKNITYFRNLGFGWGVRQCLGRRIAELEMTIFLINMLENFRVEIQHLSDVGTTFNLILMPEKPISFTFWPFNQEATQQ
Outline: as §2

rats = conditions: 3 μg/kg for seven consecutive days; cited from earlier work
[7] = 60 μg/kg i.p. once daily for three weeks

Compound	half-life in liver microsomes, Monkey [1]	CYP27A1 No. of different products (at least 2% of total secosteroids) (human CYP27A1)	half-life in liver microsomes, Rat [2]	half-life in liver microsomes, Human [3]	half-life in liver microsomes, average of five different species [4]	body weight (male C57/BL6 mice; [7])	serum calcium (male C57/BL6 mice; [7])	calcification in organs (male C57/BL6 mice)	histopathological analysis of the major organs (liver, heart, kidney) (male C57/BL6 mice)	toxicity in vivo (clinical pathology chemistry profile, complete blood count) (male C57/BL6 mice)	half-life in liver microsomes, Dog [5]	half-life in liver microsomes, Mouse [6]	CYP24A1 No. of different products (at least 2% of total secosteroids) (rat CYP24A1)	further results
C=C1/C(=C\C=C2/CCC[C@]3(C)[C@@H]([C@H](C)CCCC(C)(C)O)CC[C@@H]23)C[C@@H](O)C[C@@H]1O [1,25(OH)2D3, 1,25-dihydroxy vitamin D3, reference compound]	–	–	–	–	–	–	–	–	–	–	–	–	–	dose reported to generate hypercalcemia (mice or rats; mice (ref 37) or rats (ref 20)): ≥ 1 µg/kg; body weight (male C57/BL6 mice; 2 μg/kg i.p. once daily for three weeks): 21 ± 1 g; serum calcium (male C57/BL6 mice; 2 μg/kg i.p. once daily for three weeks, positive control): 14.6 ± 0.48 mg/dL
C=C1CC[C@H](O)C/C1=C/C=C1\CCC[C@@]2(C)C1CC[C@@H]2[C@@](C)(O)CCCC(C)C (stereo partly drawn) [20R(OH)D3, 20R-hydroxyvitamin D3]	15 ± 1 min	3	19 ± 3 min	34 ± 2 min	30 min	25 ± 1 g	8.6 ± 0.77 mg/dL	Calcification was not present	unremarkable histology	did not show toxicity	21 ± 2 min	25 ± 1 min	4	CYP27A1 % conversion of substrate to products (human CYP27A1): 90%
C=C1CC[C@H](O)C/C1=C/C=C1\CCC[C@@]2(C)[C@H]1CC[C@@H]2[C@@](C)(O)CCCC(C)C [20S(OH)D3, 20S-hydroxyvitamin D3]	37 ± 1 min	3	43 ± 1 min	60 ± 4 min	50 min	25 ± 1 g	8.8 ± 0.66 mg/dL	Calcification was not present	six out of the seven mice treated with 20S(OH)D3 show unremarkable histology	did not show toxicity	47 ± 1 min	42 ± 2 min	3	effect on systemic calcium levels (mice): no effect on systemic calcium levels; CYP11A1 % conversion of substrate to products (human CYP11A1): 21%; CYP11A1 No. of different products (at least 2% of total secosteroids) (human CYP11A1): 3; effect on systemic calcium levels (rats): no effect on systemic calcium levels; highest possible dose that does not cause noticeable cytotoxic effects (male C57/BL6 mice; i.p. once daily for three weeks, stated as probable): 60 µg/kg
C=C1CC[C@H](O)C/C1=C/C=C1\CCC[C@]2(C)[C@@H]([C@H](C)CCCC(C)(C)O)CC[C@@H]12 [25(OH)D3, 25-hydroxyD3]	–	–	–	–	–	–	–	–	–	–	–	–	–	dose reported to generate hypercalcemia (mice or rats; in vivo): ≥ 1 µg/kg
